Source: PubChem
T cruzi intra: blocks T. cruzi growth inside host cells; intracellular Trypanosoma cruzi in host cells, plate reader; activity score (inhibition), % at 5.01 µM; 22,000 tested, 4.9% active; in the data active = activity score above about 55%;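 also: parasites and compound incubated about four days before reading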
INS-1E ATP HTS: rescue of cytokine-induced death in INS-1E beta cells; INS-1E cytokine-induced death, ATP luminescence, 48 h; normalised: neutral wells 0, positive control 100; protection from cytokine-induced ATP loss, % at 10 µM; 20,000 tested, 0.1% active; AID 488910;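 active = mean replicate protection from cytokine-induced ATP loss at least 50% and at least 75% of replicates each reaching 50%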
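Assay system: INS-1E rat cells / Quantity: 8000 cells per well / Medium: RPMI without phenol red, 5% FBS / Probe or stimulus: three-cytokine cocktail (IFN-γ, TNF-α, IL-1β) / Dosing: one compound concentration, pin transfer / Timing: 48 h co-treatment, 10 min post-lysis read / Technique: CellTiter-Glo luminescence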
YB-1 expression: YB-1 expression inhibition. U2OS, qRT-PCR YB-1 vs CDIP delta delta Cp, 16 h; hits give high values; zero = DMSO, each unit about twofold. delta delta Cp (YB-1 minus CDIP) (test concentration not listed). 30,000 tested, 0.37% active. AID 434959;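 active = delta delta Cp rounded down to an integer at or above 3, about 3 SD of DMSO wells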;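 also: higher means less YB-1 transcript or more CDIP transcript relative to DMSO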
A number is an active result; n = inactive; x = no result shown. This excerpt belongs to a sample that is enriched for hits.

SMILES	T cruzi intra	INS-1E ATP HTS	YB-1 expression
C[C@H]1CN([C@@H](C)CO)C(=O)c2cccc(NC(=O)NC3CCCCC3)c2O[C@@H]1CN(C)C(=O)Nc1ccc(C(F)(F)F)cc1	n	n	n
C[C@@H]1CN([C@H](C)CO)C(=O)Cc2cc(NC(=O)Nc3ccc(F)cc3)ccc2O[C@H]1CN(C)Cc1ccc2c(c1)OCO2	n	n	n
C[C@@H]1CCCCO[C@H](CN(C)Cc2ccc(C(=O)Nc3ccccc3N)cc2)[C@@H](C)CN([C@H](C)CO)C(=O)c2cc(NS(=O)(=O)c3ccc(Cl)cc3)ccc2O1	78	n	n
CC1(C)C[C@H]2C3=CCC4[C@@]5(C)CC[C@H](O[C@@H]6O[C@H](CO)[C@@H](O)[C@H](O)[C@H]6O)C(C)(C)C5CC[C@@]4(C)[C@]3(C)CC[C@@]2(C(=O)O[C@@H]2O[C@H](CO)[C@@H](O)[C@H](O)[C@H]2O)CC1O (stereo partly specified)	x	x	n
C[C@H](CO)N1C[C@H](C)[C@H](CN(C)Cc2ccc3c(c2)OCO3)Oc2ncc(-c3ccc(F)cc3)cc2C1=O	n	x	n
C[C@@H]1CN([C@@H](C)CO)C(=O)c2cc(NS(=O)(=O)c3ccc(Cl)cc3)ccc2O[C@@H]1CN(C)Cc1ccc(Cl)c(Cl)c1	57.9	n	n
C[C@@H]1CN([C@@H](C)CO)C(=O)c2cc(NC(=O)Nc3cccc4ccccc34)ccc2O[C@@H]1CN(C)Cc1ccc(C(=O)Nc2ccccc2N)cc1	n	n	n
C[C@@H]1CN([C@H](C)CO)C(=O)Cc2cc(NS(=O)(=O)c3ccc(F)cc3)ccc2O[C@@H]1CN(C)Cc1ccc(Oc2ccccc2)cc1	69.3	n	n
C[C@H](CO)N1C[C@H](C)[C@H](CN(C)C(=O)Nc2ccc3c(c2)OCO3)Oc2c(NC(=O)Nc3ccc(C(F)(F)F)cc3)cccc2C1=O	63	n	n
C[C@@H]1CCCCO[C@H](CN(C)Cc2ccc(Cl)c(Cl)c2)[C@@H](C)CN([C@H](C)CO)C(=O)c2cc(NC(=O)Nc3ccccc3)ccc2O1	76.4	n	n
C[C@H](CO)N1C[C@H](C)[C@H](CN(C)Cc2ccc3c(c2)OCO3)Oc2ccc(NC(=O)Nc3ccc4c(c3)OCO4)cc2CC1=O	n	n	n
C[C@H]1CN([C@@H](C)CO)C(=O)c2cccc(NC(=O)Nc3ccc(C(F)(F)F)cc3)c2O[C@@H]1CN(C)S(=O)(=O)c1ccc(F)cc1	n	n	n
O=C(CSc1n[nH]c(=O)n1-c1cccc(C(F)(F)F)c1)N1CCC(C(F)(F)F)CC1	x	x	n
C[C@H]1CN([C@@H](C)CO)C(=O)Cc2cc(NC(=O)Nc3ccc(C(F)(F)F)cc3)ccc2O[C@H]1CN(C)CC1CC1	n	n	n
C[C@H]1CN([C@@H](C)CO)C(=O)c2cccc(NC(=O)c3cnccn3)c2O[C@H]1CN(C)Cc1ccc(C(=O)Nc2ccccc2N)cc1	67.5	n	n
CSc1ccc(/C=N/n2nnnc2Nc2ccccc2)cc1	x	x	n
C[C@@H]1CN([C@@H](C)CO)C(=O)c2cccc(NS(=O)(=O)c3ccc(F)cc3)c2O[C@@H]1CN(C)Cc1ccc(C(=O)Nc2ccccc2N)cc1	n	n	n
N#CC1=C(N)N2CCSC2=NC1(C(F)(F)F)C(F)(F)F	x	x	n
C[C@H]1CN([C@@H](C)CO)C(=O)Cc2cc(NC(=O)Nc3ccc(C(F)(F)F)cc3)ccc2O[C@H]1CN(C)Cc1ccc2c(c1)OCO2	59.7	n	n
C[C@H](CO)N1C[C@H](C)[C@@H](CN(C)Cc2ccncc2)Oc2c(NC(=O)CCCCCC(=O)Nc3ccccc3N)cccc2C1=O	n	n	n
C[C@@H]1CN([C@H](C)CO)C(=O)c2cccc(NC(=O)Nc3cccc4ccccc34)c2O[C@H]1CN(C)C(=O)Nc1ccccc1	n	n	n
CC1/C(=N/O)C[C@@H]2C[C@H]1C2(C)C (stereo partly specified)	x	x	n
COc1ccc(NC(=O)Nc2ccc3c(c2)C(=O)N([C@@H](C)CO)C[C@H](C)[C@H](CN(C)Cc2ccc(C(=O)Nc4ccccc4N)cc2)O3)cc1	n	n	n
CCOC(=O)c1ccc(-c2coc3cc(OC(C)=O)c(CC)cc3c2=O)o1	x	x	n
C[C@@H]1CN([C@H](C)CO)C(=O)c2cccc(NC(=O)c3nc4ccccc4s3)c2O[C@@H]1CN(C)S(=O)(=O)c1ccc(Cl)cc1	n	n	n
SMILES	T cruzi intra	INS-1E ATP HTS	YB-1 expression
C[C@@H]1CN([C@H](C)CO)C(=O)c2cccc(NC(=O)Nc3ccc(C(F)(F)F)cc3)c2O[C@@H]1CN(C)S(=O)(=O)c1ccc(Cl)cc1	63	n	n
Cc1c(Br)sc2sc(-c3ccnc(SCC(=O)NC(C)C)n3)c(C)c12	x	x	n
CCOc1ccc(C2(C)CC(C)(C)Nc3ccccc32)cc1 (stereo unspecified)	x	x	n
CC(C)=CCc1c(O)cc(O)c2c(=O)cc(-c3ccc(O)cc3)oc12	x	x	n
S=C(Nc1ccccn1)Nc1ccccn1	x	x	n
C[C@H]1CN([C@@H](C)CO)C(=O)c2cc(NS(=O)(=O)c3ccc(F)cc3)ccc2O[C@@H]1CN(C)Cc1ccc(Cl)c(Cl)c1	69.9	n	n
C[C@H](CO)N1C[C@H](C)[C@@H](CN(C)S(=O)(=O)c2ccccc2)Oc2c(NC(=O)Nc3ccccc3)cccc2C1=O	61	n	n
COc1cc(C(=O)N=C2C(C)=CC(=O)C=C2C)cc(OC)c1OC	x	x	n
Cc1cc(C(=O)Nc2cccc3c2O[C@@H](CN(C)Cc2ccc(C(=O)Nc4ccccc4N)cc2)[C@@H](C)CN([C@H](C)CO)C3=O)n(C)n1	n	n	n
Cc1ccc(Oc2ncccc2NC(=O)c2ccc(Cl)cc2Cl)c2c1CCC2	x	x	n
C[C@@H]1CN([C@H](C)CO)C(=O)c2cccc(NS(=O)(=O)c3ccc(Cl)cc3)c2O[C@H]1CN(C)Cc1ccc(-c2ccccc2)cc1	n	n	n
CC(C)NC(=O)Nc1ccc2c(c1)CC(=O)N([C@H](C)CO)C[C@H](C)[C@H](CN(C)Cc1ccc(C(F)(F)F)cc1)O2	n	n	n
C[C@@H]1CN([C@@H](C)CO)C(=O)c2cccc(NC(=O)Nc3ccc(C(F)(F)F)cc3)c2O[C@@H]1CN(C)Cc1ccc2c(c1)OCO2	61	n	n
C[C@H]1CN([C@@H](C)CO)C(=O)c2cccc(NC(=O)CCCCCC(=O)Nc3ccccc3N)c2O[C@@H]1CN(C)Cc1ccc(-c2ccccc2)cc1	67	n	n
Cc1cc(O)c2c(c1)C(=O)C1=C(C2=O)C(O)C(O)C(O)C1O (stereo unspecified)	x	x	n
CC(C)=CCCC(C)(O)C1Cc2cc(C(=O)O)cc(CC=C(C)C)c2O1 (stereo unspecified)	x	x	n
O=S(=O)(C1=CC23CCCC2(C=C(S(=O)(=O)c2ccc(Cl)cc2)C3)C1)c1ccc(Cl)cc1 (stereo unspecified)	x	x	n
Cc1ccc(S(=O)(=O)Nc2ccc3c(c2)CC(=O)N([C@@H](C)CO)C[C@@H](C)[C@@H](CN(C)S(=O)(=O)c2ccc(C)cc2)O3)cc1	61.7	n	n
C[C@@H]1CN([C@@H](C)CO)C(=O)c2cccc(NC(=O)CCCCCC(=O)Nc3ccccc3N)c2O[C@@H]1CN(C)Cc1ccc(C(F)(F)F)cc1	n	n	n
C[C@@H]1CN([C@@H](C)CO)C(=O)c2cccc(NC(=O)c3nc4ccccc4s3)c2O[C@H]1CN(C)Cc1ccc(C(F)(F)F)cc1	64	n	n
Cc1ccc(S(=O)(=O)Nc2ccc3c(c2)CC(=O)N([C@@H](C)CO)C[C@H](C)[C@@H](CN(C)Cc2ccc(C(=O)Nc4ccccc4N)cc2)O3)cc1	n	n	n
C[C@H](CO)N1C[C@H](C)[C@H](CN(C)Cc2ccc(C(=O)Nc3ccccc3N)cc2)Oc2ccc(NS(=O)(=O)c3cccs3)cc2CC1=O	64.1	n	n
Cc1ccc(S(=O)(=O)N(C)C[C@@H]2Oc3c(NS(=O)(=O)c4ccc(Cl)cc4)cccc3C(=O)N([C@H](C)CO)C[C@H]2C)cc1	n	n	n
C[C@H](CO)N1C[C@H](C)[C@H](CN(C)Cc2ccc(C(=O)Nc3ccccc3N)cc2)Oc2ccc(NS(=O)(=O)c3ccc(Cl)cc3)cc2CC1=O	59.9	n	n
